In one data set the test system is RAW264.7 cells. The experiment in a line: MTT cell viability, RAW264.7. The class given is cell-based, mouse. Conditions: RAW cells, 24 h, compared to untreated cells. Put shortly:
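RAW264.7 macrophages grown in DMEM/10 % FBS at 37 °C, 5 % CO2. Exposed 24 h to dexamethasone (0–100 μM) or LPS (0–100 ng/mL). Viability expressed relative to untreated cells.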

Data set [1] in a line: ABTS free radical scavenging assay. Particulars: at 0.5 mg/mL. Put shortly:
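Free-radical scavenging measured by mixing ABTS working solution with test compound, then incubating 10 min in the dark at room temperature. Absorbance read at 734 nm. Trolox served as standard and positive control. Three independent experiments, mean ± SEM, one-way ANOVA vs diluent control.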

Data set [2] can be described thus: DPPH free radical scavenging assay. Particulars: at 1 mg/mL. Put shortly: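 Test compound mixed with 150 μM DPPH reagent, shaken immediately, then held 30 min in the dark at room temperature. Absorbance read at 520 nm. Trolox served as standard and positive control. Three independent experiments, mean ± SEM, one-way ANOVA vs diluent control.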
In data set [3] the test system is Escherichia coli TISTR1984. The data set is described as follows: Agar disc diffusion, E. coli. The class given is cell-based. Particulars: E. coli TISTR 1984; extracts 500 mg/mL on disc; 37 °C, 24 h. Put shortly:
(§1)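 Bacteria suspended in 0.85 % saline to McFarland 0.5 (1.5 × 10^8 CFU/mL) and swabbed onto Mueller–Hinton agar. Sterile paper discs loaded with 10 μL of 500 mg/mL extract. Chloramphenicol positive control, DMSO negative control. Plates incubated aerobically at 37 °C for 24 h. Inhibition zones measured in mm with calipers; three independent experiments, mean ± SEM.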
(In agar diffusion tests the substance spreads into inoculated agar from a disc or well.)

For data set [4], the system named is Staphylococcus aureus TISTR746. The data set is described as follows: Agar disc diffusion, S. aureus. Conditions: S. aureus TISTR 746; extracts 500 mg/mL on disc; 37 °C, 24 h. The data set is classed as cell-based. Summed up:
as §1

The subject of data set [5] is MCF-7 cells. The experiment in a line: Clonogenic cell survival assay, MCF-7. The class given is cell-based, human. Conditions: cisplatin 100 μM, 24 h, p < 0.05 vs control. Put shortly: (§2)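 Cells grown in DMEM/10 % FBS at 37 °C, 5 % CO2, seeded at 2 × 10^5 cells/well and left 24 h. Test compound or cisplatin added for 24 h. Cells trypsinised and reseeded at 1 × 10^3 cells/well without drug for 8–10 days. Fixed in cold methanol 45 min, stained with 0.5 % crystal violet 45 min. Colonies counted by light microscopy as % of untreated control; n = 3, one-way ANOVA.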

The next data set has as its system HEK293T cells. The data set is described as follows: MTT cell viability, HEK293T. The data set is classed as cell-based, human. Put shortly:
(§3)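 Cells grown in DMEM/10 % FBS at 37 °C, 5 % CO2, seeded at 5 × 10^3 cells/well and left 24 h. Exposed to extracts (0–400 µg/mL) or cisplatin (0–400 µM) for 24, 48 or 72 h. MTT added for 2 h at 37 °C, formazan dissolved in DMSO, OD read at 570 nm. % viability and IC50 derived; three independent experiments, mean ± SEM.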

Data set [6] has as its system MDA-MB-231 cells. The data set is described as follows: MTT cell viability, MDA-MB-231. The class given is cell-based, human. Conditions: MDA-MB-231, MTT. Put shortly: as §3
In data set [7] the test system is MCF-7 cells. The data set is described as follows: MTT cell viability, MCF-7. The class given is cell-based, human. Particulars: MCF-7, MTT. Put shortly: as §3
In the next data set the test system is MCF10A cells. The data set is described as follows: MTT cell viability, MCF10A. The data set is classed as cell-based, human. Summed up: as §3
Data set [8] relates to MDA-MB-231 cells. The experiment in a line: Clonogenic cell survival assay, MDA-MB-231. The class given is cell-based, human. Conditions: cisplatin 100 μM, 24 h, p < 0.0001 vs control. Put shortly:
as §2

Where two headings read alike, the source gives them in different places.

Consider lipopolysaccharide [LPS], for which the cell viability result in the data set with RAW264.7 cells (LPS at 0–12.5 ng/mL) is recorded as “unchanged”.
As to `Cc1c(C)c2c(c(C)c1O)CCC(C)(C(=O)O)O2` (centres unmarked) [Trolox], the “ABTS radical inhibition rate” value in data set [1] is on record as 69.92 ± 3.08%. For the same compound, the “DPPH radical inhibition rate” value in data set [2] turned out to be 98.02 ± 0.21%.
Take `O=C(N[C@H](CO)[C@H](O)c1ccc([N+](=O)[O-])cc1)C(Cl)Cl` [CHL, Chloramphenicol]: the results for the ZOI in [3] and in data set [4] were 29.75 ± 0.35 mm and 29.75 ± 1.77 mm, respectively.
Consider `C[C@@H]1C[C@H]2[C@@H]3CCC4=CC(=O)C=C[C@]4(C)[C@@]3(F)[C@@H](O)C[C@]2(C)[C@@]1(O)C(=O)CO` [dexamethasone], for which the cell viability entry in the data set on RAW264.7 cells (dexamethasone at 0–12.50 μM) is reported as “unchanged”.
A word on the IC50: it is the concentration that gives 50% inhibition. As to `N.N.[Cl][Pt][Cl]` [cisplatin], the colony formation entry with MCF-7 cells [5] and in the data set with MDA-MB-231 cells [8] was “significantly decreased” throughout. The IC50 in the data set on HEK293T cells (read-out: IC50 for 24 h, 24 h) was 62.3 ± 3.1 µM; with HEK293T cells (read-out: IC50 for 48 h, 48 h), 11.6 ± 1.3 µM; with HEK293T cells (read-out: IC50 for 72 h, 72 h), 3.25 ± 0.88 µM; in the data set with MDA-MB-231 cells [6] (read-out: IC50 for 24 h, 24 h), 46.7 ± 2.89 µM; in the data set on MDA-MB-231 cells [6] (read-out: IC50 for 48 h, 48 h) it was 44.7 ± 2.86 µM; in the data set with MDA-MB-231 cells [6] (read-out: IC50 for 72 h, 72 h) it was 33.3 ± 2.64 µM. Moreover, the IC50 in the data set with MCF-7 cells [7] (read-out: IC50 for 24 h, 24 h) came to 73.8 ± 3.24 µM; in the data set on MCF-7 cells [7] (read-out: IC50 for 48 h, 48 h), 41.5 ± 2.8 µM; in the data set with MCF-7 cells [7] (read-out: IC50 for 72 h, 72 h) it was 32.9 ± 2.63 µM; in the data set on MCF10A cells (read-out: IC50 for 24 h, 24 h), 74.3 ± 3.24 µM; in the data set with MCF10A cells (read-out: IC50 for 48 h, 48 h), 37.2 ± 2.72 µM; with MCF10A cells (read-out: IC50 for 72 h, 72 h), 26.2 ± 1.66 µM.
